MIN6 prolif: induces beta-cell replication in MIN6 cells; MIN6 cells proliferation, ATPlite luminescence, 48 h; cells starved in 0.2% serum; 100% = growth in 10% serum; proliferation, % at 10 µM; 0.29% of 330,000 active;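 active means compounds whose signal lies at least 3.5 SD above the mean of all wells on their plate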;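 further: 0% = DMSO-treated cells in low-serum medium and 100% = 10% serum control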
DAGLB inhibitor: diacylglycerol lipase beta (human) inhibition | Q8NCG7 | HEK293T DAGLB membrane lysate, EnzChek fluorogenic substrate | inhibition, % at 5.17 µM | 0.059% of 340,000 active | AID 504411; in the data active means inhibition above about 34%;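 further: 0% = enzyme with vehicle and 100% = wells lacking enzyme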
Myeloid diff MLP: promotes myeloid progenitor differentiation | ER-HoxA9 myeloid progenitors, lysozyme-GFP differentiation, flow cytometry | calls only at 10 µM | 1% of 360,000 active | AID 624256;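 active means normalized GFP-positive differentiation at or above the plate's own cutoff, the solvent-only control mean plus 3 SD; inconclusive means no clear call, values can overlap the other calls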;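 further: cells exposed to compound for four days before flow analysis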
SENP1 inh: SENP1 (human) catalytic domain inhibition; Q9P0U3; recombinant SENP1 catalytic domain, CyPet-SUMO1-YPet FRET cleavage; inhibition, % at 10 µM; 0.21% of 360,000 active; AID 624204;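 active means inhibition at least 30% at 10 µM, raw YFP signal under a set limit, fluorescence ratio 0.5 to 1.5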;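 further: 0% = enzyme with DMSO and 100% = no enzyme wells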
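Test system: hSENP1 catalytic domain, recombinant; Amount: 20 pM final SENP1 enzyme; Medium: Tris pH 8 buffer plus EDTA, NaCl, BME, BSA, NP40, catalase; Schedule: 50 min enzyme reaction, room temperature, light-protected; Technique: FRET fluorescence in CFP and YFP emission channels; Controls: no-enzyme wells low, DMSO-plus-enzyme wells high control.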
CendR NRP1 mod: alters CendR peptide binding to human NRP-1; inhibition, % at 25 µM; FAM-RPARPAR peptide binding to NRP-1, fluorescence polarization; O14786; 0.85% of 360,000 active;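 active means inhibition or corrected inhibition above about 18%, plus a signal ratio from 0.5 to 1.5, limit read from the data, passing the limit was not always enough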
MT1-MMP act inh: MT1-MMP (human) activation inhibition; HT1080 RFP-PRO-GFP cells, GFP/RFP ratio fluorescence, overnight; percent of plate control window, DMSO zero; GFP/RFP ratio change, % at 20 µM; 0.061% of 360,000 active; AID 651647;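 active means GFP/RFP ratio change of at least 30% with cell ATP level not reduced by more than half and red fluorescence within 50% of control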
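Test system: HT1080 RFP-PRO-GFP cells; Benchmarks: DMSO and RFP-L50D-GFP cell wells; Timing: cells overnight before dosing, compound overnight, 37 °C, 5% CO2; Compound: one 20 µM compound dose with 1% DMSO; Read-out: GFP/RFP fluorescence ratio.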
The depositor's hits bear a star; i = inactive; u = inconclusive; x = no result shown; + = active, no number. Hits are enriched below; roughly 2.4% of the tested compounds scored in any of these assays.

SMILES	MIN6 prolif	DAGLB inhibitor	Myeloid diff MLP	SENP1 inh	CendR NRP1 mod	MT1-MMP act inh
CC(=O)Nc1ccc(NC(=O)C2CC(=O)N=C(N)S2)cc1 (stereo unspecified)	0	1	i	0	32*	2
C=CCCC(=O)N(C)CCO	-3	1	i	-1	3	-1
CCCN(CCC)CCNC(=O)c1cc2c(-c3ccc(Cl)cc3)nn(C)c2s1	-5	-2	u	2	5	1
CCCN1C(=O)/C(=N\OCC(=O)NC23CC4CC(CC(C4)C2)C3)c2ccccc21	-3	0	i	3	1	-4
Cc1ccccc1C(=O)Oc1cc(N)n(S(C)(=O)=O)n1	2	1	x	3	18*	1
CCCNC(=O)Cn1c(=O)/c(=C/c2ccc(-c3cccc([N+](=O)[O-])c3)o2)s/c1=C\C(=O)C(C)(C)C	x	-2	+	-30	142	-52
Oc1c(CN2CCOCC2)cc(CN2CCOCC2)cc1CN1CCOCC1	x	1	i	1	29*	1
N#Cc1ccsc1NC(=O)COc1ccc(-c2nnco2)cc1	-1	0	i	-6	-34	-8
N#C/C(=C/c1ccc(-c2ccc(S(N)(=O)=O)cc2)o1)c1nc2ccccc2s1	-1	-27	+	-29	132	-113
CC(=O)C1=C(NC(=O)c2ccccc2F)C[C@@H]2[C@H]1C2(C)C	-2	-8	i	0	17*	4
C=CCN1c2ccccc2[C@]23C[C@@H](C(=O)OC)N(C(C)=O)C2=NC(C(=O)OC)=C(C(=O)OC)[C@H]13	-4	3	i	-2	-4	-5
O=C(c1ccccc1OCc1ccccc1Br)N1CCN(c2ncccn2)CC1	1	-4	i	1	-3	-1
COc1ccc(OC)c(-c2nnc3n2N=C(c2ccc(OC)c(OCC4CC4)c2)CS3)c1	-5	2	+	0	2	14
O=C(NCc1ccncc1)c1cc(C(=O)C2CC2)c[nH]1	1	0	i	0	-1	2
S=C(NCCN(C1CCCCC1)C1CCCC1)Nc1cccc(Cl)c1	-6	2	+	6	-3	-12
CCC(=O)c1ccc(OCC(=O)OCC(=O)NCC2CCCCC2)cc1	-3	3	i	2	-1	1
CN1/C(=C/C(=O)CSc2ccccc2C(=O)O)C(C)(C)c2ccccc21	-6	1	+	0	-44	13
Cc1ccc(Cn2c(C(C)Nc3nc(-c4ccc(Cl)c([N+](=O)[O-])c4)cs3)nc3cc(C(F)(F)F)ccc32)cc1 (stereo unspecified)	-8	-12	i	2	35*	-1
COc1ccccc1NCCC(=O)O	4	0	i	0	4	-3
COc1ccccc1N1CCN(c2cc(=O)n(Cc3ccc(F)cc3)c(=O)[nH]2)CC1	-2	3	+	-1	-5	2
O=c1[nH]c2cc([N+](=O)[O-])ccc2c2ccccc12	x	6	i	8	-9	-2
Cc1ccc(S(=O)(=O)CC2CSc3nc4ccccc4n32)cc1 (stereo unspecified)	-5	-1	x	2	6	10
CCCS(=O)(=O)NC(=O)C1(C)CCCN(C(=O)c2ccc(OC)cc2)C1 (stereo unspecified)	x	x	i	1	11	0
CCC(C)NC(=O)c1cnn2c1NC(c1cccs1)CC2C(F)(F)F (stereo unspecified)	0	0	i	0	22*	2
CCOc1ccc(OCC(=O)OCC(=O)NCC2CCCO2)cc1 (stereo unspecified)	-1	-1	i	1	-1	2
COCCN1C(=S)NC(c2cccc(C(F)(F)F)c2)C(C(=O)N2CCOCC2)=C1C (stereo unspecified)	-4	-2	i	0	-5	2
CCOC(=O)c1c(C)oc2c1c(C=NCCC(=O)O)c(O)c1ccccc12	-1	-1	i	-32	26*	-19
CCOC(=O)C1=C(C)NC2=C(C(=O)CCC2)C1c1cn(Cc2ccc(Cl)cc2Cl)nc1-c1ccccc1 (stereo unspecified)	-3	-5	i	-67	25*	-7

Bioassay records: PubChem BioAssay, several laboratories
